Experimental data published in ChEMBL document CHEMBL1926614, “Substituted thiazoles V. synthesis and antitumor activity of novel thiazolo[2,3-b]quinazoline and pyrido[4,3-d]thiazolo[3,2-a]pyrimidine analogues” (2012).

Columns and labels:
Format in all cases: functional
UACC-257 = experiment: Growth inhibition of human UACC257 cells at 10 uM after 48 hrs by coulter counting; details: UACC-257, 48 h, read-out: GI
In short: (§1)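 Single-dose screen in the NCI 60 human tumor cell line panel (nine subpanels). Compounds dissolved in DMSO and diluted in phosphate buffered saline, keeping final DMSO below 1%. Added in duplicate wells to cells at 6 × 10⁴ cells/ml. Controls held PBS and DMSO at matching dilutions. Incubated at 37 °C, humidified, 5% CO₂. Reported as percent growth of treated cells.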

UACC-62 = experiment: Growth inhibition of human UACC62 cells at 10 uM after 48 hrs by coulter counting; details: UACC-62, 48 h, read-out: GI; in short: as §1
SF-539 = experiment: Growth inhibition of human SF539 cells at 10 uM after 48 hrs by coulter counting; details: SF-539, 48 h, read-out: GI
In short: (§2)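 Single-dose primary screen across the full NCI 60-cell-line panel. Stocks were made in DMSO and diluted in PBS to a final DMSO below 1%. Cultures at 6 × 10⁴ cells/ml were run in duplicate wells alongside PBS/DMSO vehicle controls at 37 °C in humidified 5% CO₂. Data were expressed as percent growth of treated cells.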

CCRF-CEM = experiment: Growth inhibition of human CCRF-CEM cells at 10 uM after 48 hrs by coulter counting; details: read-out: GI; in short: as §2
HL-60(TB) = experiment: Growth inhibition of human HL-60(TB) cells at 10 uM after 48 hrs by coulter counting; details: HL-60, 48 h, read-out: GI
In short: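 Test compound was dissolved in DMSO and diluted in phosphate-buffered saline to a final DMSO level below 1%. Dilutions were plated in duplicate with cell culture at 6 × 10⁴ cells/ml. Vehicle controls held PBS and DMSO at matching dilutions. Incubation was at 37 °C, humidified, under 5% CO₂. Data were reported as percent growth of treated cells.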

K562 = experiment: Growth inhibition of human K562 cells at 10 uM after 48 hrs by coulter counting; details: K562, 48 h, read-out: GI; in short: as §2
MOLT-4 = experiment: Growth inhibition of human MOLT4 cells at 10 uM after 48 hrs by coulter counting; details: MOLT-4, 48 h, read-out: GI; in short: as §2
RPMI-8226 = experiment: Growth inhibition of human RPMI8226 cells at 10 uM after 48 hrs by coulter counting; details: RPMI-8226, 48 h, read-out: GI; in short: as §2
A549 = experiment: Growth inhibition of human A549 cells at 10 uM after 48 hrs by coulter counting; details: A549, 48 h, read-out: GI; in short: as §2
EKVX = experiment: Growth inhibition of human EKVX cells at 10 uM after 48 hrs by coulter counting; details: read-out: GI; in short: as §2
HOP-62 = experiment: Growth inhibition of human HOP62 cells at 10 uM after 48 hrs by coulter counting; details: HOP-62, 48 h, read-out: GI; in short: as §2
NCI-H226 = experiment: Growth inhibition of human NCI-H226 cells at 10 uM after 48 hrs by coulter counting; details: NCI-H226, 48 h, read-out: GI; in short: as §2
NCI-H23 = experiment: Growth inhibition of human NCI-H23 cells at 10 uM after 48 hrs by coulter counting; details: NCI-H23, 48 h, read-out: GI; in short: as §2
[1] = Growth inhibition of human NCI-322M cells at 10 uM after 48 hrs by coulter counting; details: read-out: GI; in short: as §2
NCI-H460 = experiment: Growth inhibition of human NCI-H460 cells at 10 uM after 48 hrs by coulter counting; details: NCI-H460, 48 h, read-out: GI; in short: as §2
NCI-H522 = experiment: Growth inhibition of human NCI-H522 cells at 10 uM after 48 hrs by coulter counting; details: NCI-H522, 48 h, read-out: GI; in short: as §2
HCT-116 = experiment: Growth inhibition of human HCT116 cells at 10 uM after 48 hrs by coulter counting; details: HCT-116, 48 h, read-out: GI; in short: as §2
HCC 2998 = experiment: Growth inhibition of human HCC2998 cells at 10 uM after 48 hrs by coulter counting; details: HCC 2998, 48 h, read-out: GI; in short: as §2
HT-29 = experiment: Growth inhibition of human HT-29 cells at 10 uM after 48 hrs by coulter counting; details: HT-29, 48 h, read-out: GI; in short: as §2
KM12 = experiment: Growth inhibition of human KM12 cells at 10 uM after 48 hrs by coulter counting; details: KM12, 48 h, read-out: GI; in short: as §2
SF-268 = experiment: Growth inhibition of human SF268 cells at 10 uM after 48 hrs by coulter counting; details: SF-268, 48 h, read-out: GI; in short: as §2
SF-295 = experiment: Growth inhibition of human SF295 cells at 10 uM after 48 hrs by coulter counting; details: SF-295, 48 h, read-out: GI; in short: as §2
SNB-19 = experiment: Growth inhibition of human SNB19 cells at 10 uM after 48 hrs by coulter counting; details: SNB-19, 48 h, read-out: GI; in short: as §2
SNB-75 = experiment: Growth inhibition of human SNB75 cells at 10 uM after 48 hrs by coulter counting; details: SNB-75, 48 h, read-out: GI; in short: as §2
U-251 = experiment: Growth inhibition of human U251 cells at 10 uM after 48 hrs by coulter counting; details: U-251, 48 h, read-out: GI; in short: as §1
LOX IMVI = experiment: Growth inhibition of human LOXIMVI cells at 10 uM after 48 hrs by coulter counting; details: read-out: GI; in short: as §2
M14 = experiment: Growth inhibition of human M14 cells at 10 uM after 48 hrs by coulter counting; details: M14, 48 h, read-out: GI; in short: as §2
MDA-MB-435 = experiment: Growth inhibition of human MDA-MB-435 cells at 10 uM after 48 hrs by coulter counting; details: MDA-MB-435, 48 h, read-out: GI; in short: as §2
SK-MEL-2 = experiment: Growth inhibition of human SK-MEL-2 cells at 10 uM after 48 hrs by coulter counting; details: SK-MEL-2, 48 h, read-out: GI; in short: as §2
SK-MEL-28 = experiment: Growth inhibition of human SK-MEL-28 cells at 10 uM after 48 hrs by coulter counting; details: SK-MEL-28, 48 h, read-out: GI; in short: as §2
SK-MEL-5 = experiment: Growth inhibition of human SK-MEL-5 cells at 10 uM after 48 hrs by coulter counting; details: SK-MEL-5, 48 h, read-out: GI; in short: as §2
IGROV-1 = experiment: Growth inhibition of human IGROV1 cells at 10 uM after 48 hrs by coulter counting; details: IGROV-1, 48 h, read-out: GI; in short: as §2
OVCAR-4 = experiment: Growth inhibition of human OVCAR4 cells at 10 uM after 48 hrs by coulter counting; details: OVCAR-4, 48 h, read-out: GI; in short: as §2
NCI/ADR-RES = experiment: Growth inhibition of human NCI/ADR-RES cells at 10 uM after 48 hrs by coulter counting; details: read-out: GI; in short: as §2
A498 = experiment: Growth inhibition of human A498 cells at 10 uM after 48 hrs by coulter counting; details: A498, 48 h, read-out: GI; in short: as §2
ACHN = experiment: Growth inhibition of human ACHN cells at 10 uM after 48 hrs by coulter counting; details: read-out: GI; in short: as §2
CAKI-1 = experiment: Growth inhibition of human Caki1 cells at 10 uM after 48 hrs by coulter counting; details: CAKI-1, 48 h, read-out: GI; in short: as §2
UO-31 = experiment: Growth inhibition of human UO31 cells at 10 uM after 48 hrs by coulter counting; details: UO-31, 48 h, read-out: GI; in short: as §1
DU-145 = experiment: Growth inhibition of human DU145 cells at 10 uM after 48 hrs by coulter counting; details: DU-145, 48 h, read-out: GI; in short: as §2
MCF7 = experiment: Growth inhibition of human MCF7 cells at 10 uM after 48 hrs by coulter counting; details: MCF7, 48 h, read-out: GI; in short: as §2
BT-549 = experiment: Growth inhibition of human BT549 cells at 10 uM after 48 hrs by coulter counting; details: BT-549, 48 h, read-out: GI; in short: as §2
T47D = experiment: Growth inhibition of human T47D cells at 10 uM after 48 hrs by coulter counting; details: read-out: GI; in short: as §1

Measured: inhibition of growth at 10 µM

COc1ccc(/C=C2\CCCC3=C2N=C2SC=C(C)N2C3c2ccc(OC)cc2)cc1 (centres undefined)
12.5%: CAKI-1
23.3%: UO-31
13.5%: RPMI-8226
36%: A498
> 10%: all other assays above

C1=CN2C(=NC3=C(CCC/C3=C\c3ccccc3)C2c2ccccc2)S1 (centres undefined)
21.4%: UO-31
> 10%: all other assays above
